Tested on: MS2 coat protein
Assay: apparent Kd, MS2 coat protein; higher = weaker binding; RNA-MaP array; FMN 200 µM where present
Procedure, shortened: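 Apparent Kd: the median of filtered binding-curve fits from single clusters. Designs were transcribed on Illumina sequencing-chip clusters by stalled E. coli RNA polymerase and titrated with SNAP-549-labelled MS2 coat protein from 0.7 or 1.5 nM, doubling to 3 µM, in 100 mM Tris-HCl pH 7.5, 80 mM KCl, 4 mM MgCl2, BSA, DTT, yeast tRNA and Tween-20. Each series ran without and then with constant ligand, and green signal was normalised to red-channel RNA signal and control-cluster median Fmax.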

[1] = designed as: OFF switch for flavin mononucleotide, no ligand
[2] = ligand present: flavin mononucleotide, designed as: OFF switch for flavin mononucleotide
[3] = designed as: ON switch for flavin mononucleotide, no ligand
[4] = ligand present: flavin mononucleotide, designed as: ON switch for flavin mononucleotide

## CUGAUGUUAGGAUAUCAGGUCGCGCACGAAGGCGCGCGGCAUGAGAAGGAACAUGAGGAUCACCCAUGUGACGA
[1]
  apparent Kd: 48.4 nM
[2]
  apparent Kd: 145 nM

## CUGCCACAUGAGGAUCACCCAUGUGAGGAUAUGGCCUGUUUGGCGUGUGCUGGCUCUGUCAGAAGGCGCGUGGG
[1]
  apparent Kd: 24.1 nM
[2]
  apparent Kd: 33.9 nM

## CUGCGACGGUGCACAAGUGGACGGAGAAGGCAGACAUGAGGAUCACCCAUGUGAGCCUGCUAUUCUGAGGAUAUCCGUUCACAC
[1]
  apparent Kd: 36 nM
[2]
  apparent Kd: 213 nM

## CUGCUAGUUGAGAAGGGACAACUUGGUGAUCGGACAUGAGGAUCACCCAUGUCAGGAUAUCAGGGUAGACCCAGCAGGGUGAAA
[1]
  apparent Kd: 6.56 nM
[2]
  apparent Kd: 7.83 nM

## CUGCUGGAGCUUUGCUUUAGUCGUACAUGAGGAUCACCCAUGUAGGAUAUGGUAGGCUUUGCUUACCAGAAGGAUAGAGUGGUC
[1]
  apparent Kd: 93.5 nM
[2]
  apparent Kd: 40.6 nM

## CUGGGCGGAGGAUAUGCGGGUUGGGCAUAAGUUCGGCUGGGACAUGAGGAUCACCCAUGUAGAAGGUUGUUCGG
[1]
  apparent Kd: 40.3 nM
[2]
  apparent Kd: 40 nM

## CUGGUGUGAGGAUAUCAGGACACGCCCGCGGACGUGUCAAAUGAGAAGGCACAUGAGGAUCACCCAUGUGGGAC
[1]
  apparent Kd: 33.4 nM
[2]
  apparent Kd: 166 nM

## CUGGUUGUCGAGGAUAUGCACCAGCUCACUGACGCAGAAGGCGACACAUGAGGAUCACCCAUGUCAGUUCGCGU
[1]
  apparent Kd: 16.9 nM
[2]
  apparent Kd: 18.9 nM

## CUGUACAUAGGAUAUAGUUGUUUUUACAUGAGGAUCACCCAUGUUACUCCUCUCUCUCUUCUAGAAGGAUGUUUCU
[1]
  apparent Kd: 65.8 nM
[2]
  apparent Kd: 50.1 nM

## CUGUGACGGAUCCAGAAUUACAACAUGAGGAUCACCCAUGUACAGGAUAUCGGGUUGAUAGGCGCCGAGAAGGGUAUGAUCACG
[1]
  apparent Kd: 137 nM
[2]
  apparent Kd: 121 nM

## CUGUUAUAGGUCCAGAAUUACAACAUGAGGAUCACCCAUGUGCAGGAUAUCGGGUUAAUUUUCGACGAGAAGGGCAUAGUCACG
[1]
  apparent Kd: 33.5 nM
[2]
  apparent Kd: 64.1 nM

## CUGUUAUAGGUCCAGUUUUACAACAUGAGGAUCACCCAUGUGCAGGAUAUCGUGUUAAUUUUCAUCGAGAAGGGCAUAGUCACG
[1]
  apparent Kd: 37.6 nM
[2]
  apparent Kd: 105 nM

## CUUACGCGAGGAUAUACAUGAGGAUCACCCAUGUAACGGUGUGUAAUAUAUAUUGCGUGUAGAAGGUGUGUGGG
[1]
  apparent Kd: 87 nM
[2]
  apparent Kd: 101 nM

## CUUCCAGUUGCAGGAUAUCGAGAGGAGAGAUUACGAGAAGGGCAACAUGAGGAUCACCCAUGUAUGUGCUUGGGACAACCUAUC
[1]
  apparent Kd: 16.8 nM
[2]
  apparent Kd: 107 nM

## CUUCGACAUGAGGAUCACCCAUGUCAGGAUAUUGUUUAUCUGGUUUUUUACAGAUAUACAAGAAGGGAUGUGUU
[1]
  apparent Kd: 27.5 nM
[2]
  apparent Kd: 24.6 nM

## CUUCUGUAAGGAUAUUGCGAUAAGCAUGACAUCGCCGGUCGCAAGAAGGUACAUGAGGAUCACCCAUGUGCGGU
[1]
  apparent Kd: 161 nM
[2]
  apparent Kd: 152 nM

## CUUCUGUGAGGAUAUGUUAGCUCCCGGCAUGUCGCUGGGAGACAGAAGGCACAUGAGGAUCACCCAUGUGGGCG
[1]
  apparent Kd: 34 nM
[2]
  apparent Kd: 161 nM

## CUUGUACAUGAGGAUCACCCAUGUUAGGAUAUCUCGCCGUCGGCUUGCCGACGGUAUUAGAGAAGGGACAAGGG
[1]
  apparent Kd: 22.5 nM
[2]
  apparent Kd: 26.7 nM

## CUUUAGUGAGGAUAUCAGUAGUAAUACAAUAGUAUUACUAUUGAGAAGGCACAUGAGGAUCACCCAUGUUCCUC
[1]
  apparent Kd: 24.6 nM
[2]
  apparent Kd: 141 nM

## CUUUCGUGAGGAUAUCAGUAGUAAUAAAAUAAAAUUACUACUGAGAAGGCACAUGAGGAUCACCCAUGUUCCUC
[1]
  apparent Kd: 25 nM
[2]
  apparent Kd: 138 nM

## CUUUCGUGAGGAUAUGUGGCUUCGAACGUGAGAUCGAGGCUACAGAAGGCACAUGAGGAUCACCCAUGUUCCUC
[1]
  apparent Kd: 34.3 nM
[2]
  apparent Kd: 395 nM

## CUUUUAUUGGUCCAUUUUUUCUACAUGAGGAUCACCCAUGUGCAGGAUAUCGUGAUUAUUAUCAACGAGAAGGGCAGAUUCACG
[1]
  apparent Kd: 29.8 nM
[2]
  apparent Kd: 78.4 nM

## CUUUUGUGAGGAUAUCAGUAGUAGAACAAUAGUACUACUACUGAGAAGGCACAUGAGGAUCACCCAUGUACCUC
[1]
  apparent Kd: 19.4 nM
[2]
  apparent Kd: 69.7 nM

## CUUUUGUGAGGAUAUCAGUGGUAAAACAAUAGUAUUACUACUGAGAAGGCACAUGAGGAUCACCCAUGUUCCUC
[1]
  apparent Kd: 47.1 nM
[2]
  apparent Kd: 304 nM

## CUUUUGUGAGGAUAUCAGUUGUAAAUAAAUAAAAUUACUACUGAGAAGGCACAUGAGGAUCACCCAUGUUCCUC
[1]
  apparent Kd: 38.1 nM
[2]
  apparent Kd: 198 nM

## CUUUUGUGAGGAUAUUAGUAGUAGAUAGUUGGUGGUGUUGCUGAGAAGGCACAUGAGGAUCACCCAUGUACAAC
[1]
  apparent Kd: 344 nM
[2]
  apparent Kd: 335 nM

## CUUUUGUGAGGAUAUUGGUAGUAAAUGAAUAAAAUUAUUACCGAGAAGGUACAUGAGGAUCACCCAUGUUCCUC
[1]
  apparent Kd: 19.4 nM
[2]
  apparent Kd: 27.9 nM

## GAAAUUACAUGAGGAUCACCCAUGUAGGAUAUCGCUAUUGUAAUCAUGUUACAUGAUUACAAUAGCGAGAAGGACGUGAGAAAG
[1]
  apparent Kd: 22.9 nM
[2]
  apparent Kd: 25.6 nM

## GAACCUAAGUUAGGAUAUGUCUAAGAAAGCUGACAUGAGGAUCACCCAUGUGAAUGCAAAGAAUGGCAGAAGGGAUAUGGGUGG
[3]
  apparent Kd: 73 nM
[4]
  apparent Kd: 76.8 nM

## GAACGUGAUGUAAGGAUAUGUAGCCAUCGAGGCGUAUAGAAGGUACAUGAGGAUCACCCAUGUGAGCUCGUUAU
[1]
  apparent Kd: 36.7 nM
[2]
  apparent Kd: 44.6 nM

## GAACUGAAGCAUAGCUUUAGUCGUACAUGAGGAUCACCCAUGUAGGAUAUGGUAGGCAUCGCUUACUAGAAGGAUAGAGUGAUC
[1]
  apparent Kd: 172 nM
[2]
  apparent Kd: 87.1 nM

## GAAUAAUUGAUCCAUUUUUAAAACAUGAGGAUCACCCAUGUGCAGGAUAUCGAUAGUUUUAAAUUCGAGAAGGGCAAGAACUGU
[1]
  apparent Kd: 128 nM
[2]
  apparent Kd: 173 nM

## GAAUGCCUGUCGAUGCUCGACAUGAGGAUCACCCAUGUAUAGCAGGAUAUGCAGAACUGACUCGUGCAGAAGGGCUAUACCUAA
[1]
  apparent Kd: 18.8 nM
[2]
  apparent Kd: 47.7 nM

## GAAUGGGAGUAGAAGGUACGUUAUUAGUUAAGGUAAGGAUAUACUAUAAUACAGACGACAUAUAAACAUGAGGAUCACCCAUGU
[3]
  apparent Kd: 10.3 nM
[4]
  apparent Kd: 6.55 nM

## GAAUGGGUAGAGGAUAUCGCCAUUUCAUCGAGGUGAGAAGGUUACACAUGAGGAUCACCCAUGUCGCCAUUAGC
[1]
  apparent Kd: 66.5 nM
[2]
  apparent Kd: 56.7 nM

## GAAUGUCGGGUAGGAUAUGACGUGCCACGGAGGUCAGAAGGGCCACGACAUGAGGAUCACCCAUGUACUAUGUUCCUUUUUCGA
[1]
  apparent Kd: 13.6 nM
[2]
  apparent Kd: 31.8 nM

## GACACUAUGUUUGUCAGAUAGAGAGAGGAUAUGGGUCAUGAGACAUGAGGAUCACCCAUGUUUAAUCAGAAGGCUCGAGUACGA
[3]
  apparent Kd: 30.7 nM
[4]
  apparent Kd: 15.6 nM

## GACAUGUGAGGAUAUCUGAUGUCUAACUUCGGUUAGACAUCAGAGAAGGCACAUGAGGAUCACCCAUGUCUGUC
[1]
  apparent Kd: 194 nM
[2]
  apparent Kd: 232 nM

## GACGAGUGAGGAUAUGGUGAGUAGUGCCUGAGCGCUGCUCACCAGAAGGCACAUGAGGAUCACCCAUGUAUGUC
[1]
  apparent Kd: 13.5 nM
[2]
  apparent Kd: 17.6 nM

## GACGGAUGUAUAGGAUAUCGACUGGAAUACAGUCGAGAAGGAUACAUGAGGAUCACCCAUGUAACCGUCAAUAAUAAUAAUAAU
[1]
  apparent Kd: 14 nM
[2]
  apparent Kd: 29.7 nM

## GACGGAUGUAUAGGAUAUGCUGAGGAUAACUCAGCAGAAGGAUACAUGAGGAUCACCCAUGUAAUAAUAAUAAUAAUAACCGUC
[1]
  apparent Kd: 13.3 nM
[2]
  apparent Kd: 24.1 nM

## GACGGUGAUGUAGGAUAUACGCUGGAAUACAGCGUAGAAGGACAUGAGGAUCACCCAUGUAAAGUGUCUCCAAAUAACACCGUC
[1]
  apparent Kd: 31.5 nM
[2]
  apparent Kd: 90.8 nM

## GACUAGGCAGGAUAUACAUGAGGAUCACCCAUGUGUCUGCGAUAGGCACGUGAUUACUGUAGAAGGGCCUUGAC
[2]
  apparent Kd: 44.1 nM

## GACUCGGGUGCAGGAUAUCCGCCGGAUCGCAGUGGAGAAGGGCGCCAAGCGAACAUGAGGAUCACCCAUGUAUCGGAGUUGAAC
[3]
  apparent Kd: 56.9 nM
[4]
  apparent Kd: 10.4 nM

## GACUGAUUACAGAAGGUGUAAGACAUGAGGAUCACCCAUGUGAUAUAGGGUAUAUUUGAAUAUAACAAGGAUAUGUAUAAAUCA
[3]
  apparent Kd: 102 nM
[4]
  apparent Kd: 60.4 nM

## GACUGAUUGUAGAAGGUACUUGAAUAUAUAUUUUAUCUCAUGUGACAUGAGGAUCACCCAUGUAGUAAGGAUAUACAUAUCACA
[3]
  apparent Kd: 52.9 nM
[4]
  apparent Kd: 42.2 nM

## GACUUGCUGUCAGGAUAUAACCGUCCUACACGGUUAGAAGGGACAUGAGGAUCACCCAUGUGCCAGAGCGCACGAAUUUUUUAC
[1]
  apparent Kd: 10.8 nM
[2]
  apparent Kd: 50.9 nM

## GAGAAGUCAGGAUAUGCAUGGCGGGACUUGCGUCGUGGCGUGCAGAAGGGACAUGAGGAUCACCCAUGUGGAGC
[1]
  apparent Kd: 114 nM
[2]
  apparent Kd: 161 nM

## GAGAAGUCAGGAUAUGCAUGGCGGGACUUGCGUCGUGGCGUGCAGAAGGGACAUGAGGAUCACCCAUGUGGAGG
[1]
  apparent Kd: 169 nM
[2]
  apparent Kd: 243 nM

## GAGAUGUGAGGAUAUCUAGACCAUGGAAAAGCCACGGUCCGAGAGAAGGCACAUGAGGAUCACCCAUGUGAUGA
[1]
  apparent Kd: 45.9 nM
[2]
  apparent Kd: 171 nM

## GAGCUAUGAGGAUAUGCAUAUAUACGGUUUCGUGUGGUACUACAUGAGGAUCACCCAUGUAGAAGGCGUGGCAG
[1]
  apparent Kd: 17.4 nM
[2]
  apparent Kd: 17.9 nM

## GAGCUGUGAGGAUAUACAUGAGGAUCACCCAUGUUAAGGAAGUCGGGAUUAAUUUAGUGUAGAAGGCACUUAUU
[1]
  apparent Kd: 39.9 nM
[2]
  apparent Kd: 41.6 nM

## GAGGAACAUGAGGAUCACCCAUGUGAGGAUAUGCAUAGUGAGGUAGUAGAAGUUGAAUGCAGAAGGUACACUGA
[1]
  apparent Kd: 42.2 nM
[2]
  apparent Kd: 32.2 nM

## GAGGACUGAAUAAAUAACUCAAAUACAUGAGGAUCACCCAUGUAGGAUAUCGUCAGGAAUACUGACGAGAAGGACAUACAGUCC
[1]
  apparent Kd: 13.4 nM
[2]
  apparent Kd: 19.2 nM

## GAGUAGUUAAAAGGAUAUUGAUUAUUGUAGGAUCAAGAAGGUUUUAACAUGAGGAUCACCCAUGUAGGACUAUUCCUGUGUAUC
[3]
  apparent Kd: 16.5 nM
[4]
  apparent Kd: 14.8 nM

## GAGUCACGAAUAAUAAUAAGAUCUACAUGAGGAUCACCCAUGUAGGAUAUGCAGUGGAAUACACUGCAGAAGGACAUACGUGAC
[1]
  apparent Kd: 14 nM
[2]
  apparent Kd: 17.5 nM

Reference: the EternaBench riboswitch data
